Experiment [1] deals with T1, Presenilin-associated rhomboid-like protein, mitochondrial (Homo sapiens) (UniProt Q9H300).
T1 sequence (whole entry): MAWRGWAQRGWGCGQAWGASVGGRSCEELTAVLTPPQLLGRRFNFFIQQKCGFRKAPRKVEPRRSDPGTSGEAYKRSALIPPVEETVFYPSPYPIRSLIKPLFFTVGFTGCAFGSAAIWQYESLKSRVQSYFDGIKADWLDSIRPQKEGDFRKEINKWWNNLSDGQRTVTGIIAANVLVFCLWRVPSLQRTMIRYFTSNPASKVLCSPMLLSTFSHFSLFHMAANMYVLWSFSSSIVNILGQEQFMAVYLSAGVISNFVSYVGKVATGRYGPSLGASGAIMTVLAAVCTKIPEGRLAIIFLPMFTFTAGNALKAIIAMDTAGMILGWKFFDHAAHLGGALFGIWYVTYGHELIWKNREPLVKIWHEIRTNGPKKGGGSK
Put plainly: Inhibition of human PARL expressed in human Flp-In-T-REx-293 cells overexpressing PINK1 assessed as stabilization of 66 kDa PINK1 at 0.1 to 30 uM incubated for 8 hrs by immunoblot analysis. Conditions: dose 0.1-30 µM. In kind it is cell-based. A digest of the protocol: (§1)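 HEK293 T-REx cells with inducible PINK1 were grown in DMEM with 10% FBS, GlutaMAX, pyruvate, hygromycin and blasticidin. PINK1 was induced with 0.3 μg/mL doxycycline for 24 h. Cells were treated for 8 h, with DMSO and CCCP (10 μM, 3 h) as comparators. Cleaved PINK1 forms were resolved by immunoblot of whole-cell samples.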

The target in experiment [2] is T1, Presenilin-associated rhomboid-like protein, mitochondrial (Homo sapiens). Put plainly: Inhibition of human PARL expressed in human HEK293T cells assessed as stabilization of 66 kDa PINK1 at 5 uM incubated for 8 hrs by immunoblot analysis. In kind it is cell-based. A digest of the protocol: (§2)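 Parental HEK293T cells (endogenous PINK1) were treated for 8 h, with DMSO or CCCP as comparators. Mitochondrial membranes were enriched by hypotonic needle lysis, 100,000 × g pelleting and 100 mM Na2CO3 extraction through a sucrose cushion. PINK1 was then read by immunoblot, with VDAC as fractionation control; n = 3, means ± SEM.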

For experiment [3] the target is unchanged. The experiment can be described thus: Inhibition of human PARL expressed in human Flp-In-T-REx-293 cells overexpressing PINK1 assessed as stabilization of 62 kDa PINK1 at 0.1 to 30 uM incubated for 8 hrs by immunoblot analysis. In kind it is cell-based. The conditions noted are these: dose 0.1-30 µM. A digest of the protocol: as §1
Background: A western blot detects proteins with antibodies after separation by electrophoresis.

Experiment [4] has the same target. Put plainly: Inhibition of human PARL expressed in human T-REx-293 cells overexpressing PINK1 transfected with HA-Parkin-IRES-GFP assessed as increase in Parkin level in mitochondrial fraction at 5 uM incubated for 22 hrs by immunoblot analysis. Format: mitochondria. The gist of the method:
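PINK1-induced HEK293 T-REx cells were transiently transfected with HA-Parkin-IRES-GFP (100 ng per 6-well, linear PEI). They were treated for 22 h, with DMSO, CCCP (10 μM, 3 h) and Antimycin A (30 μM, 3 h) as comparators. Cells were fractionated into cytosolic and mitochondrial fractions and immunoblotted (AIF, β-actin controls); n = 3, unpaired t-test.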

Experiment [5] shares this target. The experiment can be described thus: Inhibition of human PARL expressed in human Flp-In-T-REx-293 cells overexpressing PINK1 with OMA1 knockdown assessed as stabilization of 53 kDa PINK1 at 10 uM incubated for 8 hrs by immunoblot analysis. Format: cell-based. A digest of the protocol:
(§3)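 PINK1-inducible HEK293 T-REx cells were transfected with 20 nM siRNA using RNAiMAX and analysed five days later. PINK1 was induced with doxycycline. Cells were treated for 8 h with 10 μM or DMSO. Read-out was immunoblot, with β-actin as loading control.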

The target is the same in experiment [6]. The experiment can be described thus: Inhibition of human PARL expressed in human Flp-In-T-REx-293 cells overexpressing PINK1 assessed as stabilization of 62 kDa PINK1 by measuring its inner mitochondrial level at 5 uM incubated for 3 hrs followed by proteinase K treatment by immunoblot analysis. Format: cell-based. The gist of the method: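 PINK1 was induced in HEK293 T-REx cells by doxycycline and treated for 3 h, with DMSO and CCCP as comparators. Mitochondria were isolated at 4 °C in EGTA-free isolation buffer and exposed to proteinase K for 1 h, then PMSF (2.5 mM, 15 min). PINK1 forms were read by immunoblot, with AIF and VDAC as fractionation controls.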

For experiment [7] the target is unchanged. Put plainly: Inhibition of human PARL expressed in human Flp-In-T-REx-293 cells overexpressing PINK1 with OMA1 knockdown assessed as stabilization of 62 kDa PINK1 at 10 uM incubated for 8 hrs by immunoblot analysis. Format: cell-based. The gist of the method:
as §3

In a further experiment the test system is HEK-293T. Put plainly: Disruption of mitochondrial membrane potential in human HEK293T cells at 5 uM incubated for 3 hrs by JC-1 staining method. Format: functional, cell-based.
Experiment [8] addresses T1, Presenilin-associated rhomboid-like protein, mitochondrial (Homo sapiens). Put plainly: Inhibition of human PARL expressed in human HEK293T cells assessed as stabilization of 62 kDa PINK1 at 5 uM incubated for 8 hrs by immunoblot analysis. Format: cell-based. The gist of the method: as §2
The target is the same in experiment [9]. The experiment can be described thus: Inhibition of human PARL expressed in human Flp-In-T-REx-293 cells overexpressing PINK1 assessed as stabilization of 53 kDa PINK1 at 0.1 to 30 uM incubated for 8 hrs by immunoblot analysis. In kind it is cell-based. The conditions noted are these: dose 0.1-30 µM. The gist of the method: as §1
The target is the same in experiment [10]. Put plainly: Inhibition of human PARL expressed in human T-REx-293 cells overexpressing PINK1 transfected with mito-mCherry and Parkin-mEGFP assessed as Parkin recruitment in mitochondria at 5 uM incubated for 3 hrs by fluorescence based microscopic analysis. A digest of the protocol:
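PINK1-induced HEK293 T-REx cells on poly-L-lysine slides were co-transfected with mito-mCherry and Parkin-mEGFP using PEI. Nuclei were stained with Hoechst (1 μg/mL) before treatment, and cells were treated for 3 h alongside DMSO, CCCP and Antimycin A. Parkin colocalisation with mitochondria was judged by fluorescence microscopy and line-scan pixel intensity plots.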

For experiment [11] the target is unchanged. Put plainly: Inhibition of human PARL expressed in human Flp-In-T-REx-293 cells overexpressing PINK1 assessed as stabilization of 66 kDa PINK1 at outer mitochondrial membrane at 5 uM incubated for 6 hrs followed by proteinase K treatment by immunoblot analysis. In kind it is cell-based. A digest of the protocol:
(§4)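 PINK1 was induced in HEK293 T-REx cells (doxycycline 0.3 μg/mL, 24 h), then treated for 6 h. Cells were lysed directly, or mitochondria were isolated by needle lysis and 10,000 × g centrifugation and digested with proteinase K for 30 min, then 2.5 mM PMSF for 15 min. Read-out was immunoblot, with AIF as fractionation control.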

The target is the same in experiment [12]. The experiment can be described thus: Inhibition of human PARL expressed in human Flp-In-T-REx-293 cells overexpressing PINK1 assessed as stabilization of 53 kDa PINK1 at outer mitochondrial membrane at 5 uM incubated for 6 hrs followed by proteinase K treatment by immunoblot analysis. Format: cell-based. The gist of the method: as §4

Activity calls are given as the source filed them. The calls are words filed in the database; no cut-off is given here. *1 amine or outer side, *2 acyl side, *3 side chain or, on linkers, in order; H or OH if unused. Where a SMILES comes first, the peptide text is derived from it. [ ]: non-standard residue; d: D form. The star is where a group is joined. NH(4-phenylbutyl) = c1ccc(CCCCN*)cc1; X1 = C[C@H](N[*:1])C(=O)C(=O)[*:2]

`CC(=O)N[C@@H](C)C(=O)N[C@H](C(=O)N[C@@H](Cc1ccccc1)C(=O)N[C@@H](CC(C)C)C(=O)N[C@@H](C)C(=O)C(=O)NCCCCc1ccccc1)C(C)C` (Ac-AVFL[X1]-{NH(4-phenylbutyl)}): the inhibition entry in experiment [1], in [3] and in [9] was “Dose-Dependent Effect” throughout. The inhibition result in [2], in [4], in [5], in [6], in experiment [7] and in experiment [8] was “Active” throughout. The inhibition result in experiment [10] was “Active”. Also, in the experiment on HEK-293T, the outcome was inactive. For the same molecule, the inhibition result in experiment [11] and in experiment [12] was “inactive” throughout.
As for `N#CC(C#N)=NNc1cccc(Cl)c1`, the inhibition result in [4] was “Active”. In experiment [6], the inhibition result was “inactive”. The result in the experiment on HEK-293T was Active.
`CCCCCC[C@H]1C(=O)O[C@H](C)[C@H](NC(=O)c2cccc(NC=O)c2O)C(=O)O[C@@H](C)[C@@H]1OC(=O)CC(C)C`: the inhibition entry in experiment [4] was “Active”. Also, in experiment [10], the inhibition entry is “inactive”.

Values taken from ChEMBL document CHEMBL5316278, “Chemical Blockage of the Mitochondrial Rhomboid Protease PARL by Novel Ketoamide Inhibitors Reveals Its Role in PINK1/Parkin-Dependent Mitophagy” (J Med Chem, 2023).
